Assay outcomes deposited in PubChem BioAssay by Johns Hopkins Ion Channel Center.
Sampled rows, rich in hits. Any-hit rate of the full collection: about 3.5%.
RGS4 block: RGS4 inhibitors, primary screen, cell-based, HEK293 M3R inducible RGS4, calcium flux. AID 463165, 2010. 0.45% of 310,000 active. Fluo-4 calcium flux; stronger effect = higher value; triggered by carbachol at its EC20. B-score at 10 µM;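 active = B-score, a plate-corrected calcium signal, over three deviations above library mean, with baseline fluorescence within five deviations of library mean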;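 also: RGS4 expression induced by doxycycline in cells with stable M3 receptor; B-score is computed from the integrated fluorescence ratio over baseline after carbachol; higher B-score means a larger calcium signal and so more RGS4 inhibition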
Target sequence (P49798 whole entry, looked up): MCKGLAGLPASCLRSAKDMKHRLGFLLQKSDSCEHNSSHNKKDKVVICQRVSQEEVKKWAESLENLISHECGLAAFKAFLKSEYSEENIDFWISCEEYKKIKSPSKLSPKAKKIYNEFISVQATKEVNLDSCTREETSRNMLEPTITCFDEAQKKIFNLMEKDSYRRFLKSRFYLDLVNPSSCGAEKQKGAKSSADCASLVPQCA
MrgX1 antag: antagonists of human MrgX1 receptor, primary screen, HEK293 cells, Fluo-4 calcium flux. Mas-related G-protein coupled receptor member X1 (Homo sapiens), Q96LB2. BAM8-22 antagonism; stronger effect = lower value. B-score at 10 µM. 1.3% of 310,000 active. AID 588676, 2011;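 active = calcium-response B-score plate-corrected more than 3 library SD below zero, starting fluorescence within 5 deviations, no agonist response on first addition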;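 also: peak minus trough fluorescence over baseline after final BAM8-22 challenge near maximal dose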
Target sequence (Q96LB2 whole entry, looked up): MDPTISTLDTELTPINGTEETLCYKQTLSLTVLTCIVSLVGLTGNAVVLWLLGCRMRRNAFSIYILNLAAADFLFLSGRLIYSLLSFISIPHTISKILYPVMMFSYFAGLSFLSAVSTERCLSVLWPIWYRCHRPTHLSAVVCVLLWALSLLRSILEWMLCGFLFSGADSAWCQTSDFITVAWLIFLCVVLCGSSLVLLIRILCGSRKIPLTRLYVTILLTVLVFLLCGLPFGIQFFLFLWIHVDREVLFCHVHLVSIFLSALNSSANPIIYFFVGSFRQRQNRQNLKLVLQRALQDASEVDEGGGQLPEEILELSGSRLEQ
MrgX1 agonist: agonists of human MrgX1 receptor, primary screen, HEK293 cells, Fluo-4 calcium flux | Fluo-4 calcium fluorescence, agonist mode; stronger effect = higher value | B-score at 10 µM | 0.44% of 310,000 active;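 active = calcium response B-score plate-corrected fluorescence ratio at least 3 library SD, with starting fluorescence B-score inside 5 SD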
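System: HEK293 cells stably expressing human MrgX1 receptor; Dosing: test compound in the initial addition of three; Schedule: overnight plating, then 30 min 37 °C plus 30 min room-temperature dye loading; Detection: kinetic calcium dye fluorescence, Fluo-4 NW; Controls: per-plate positive and negative controls for Z′ factor.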
MrgX1 allo act: positive allosteric modulators of MrgX1, primary screen, HEK293 cells, Fluo-4 calcium flux; 0.63% of 310,000 active; FDSS; stronger effect = higher value; B-score at 10 µM; AID 588675, 2011;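 active = plate-corrected calcium response at least 3 library SD above typical, normal starting fluorescence, not activating the receptor alone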;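 also: compound read alongside a low EC10 to EC30 dose of BAM8-22 agonist; peak minus trough fluorescence over baseline measured at the second addition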
RGS4 pot: RGS4 potentiators or activators, primary screen, cell-based, HEK293 M3R inducible RGS4, calcium flux. AID 463111, 2010. 0.92% of 310,000 active. B-score at 10 µM. carbachol calcium flux Fluo4; stronger effect = lower value;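 active = B-score of the integrated calcium signal more than 4 SD below the library mean, with starting fluorescence not abnormally high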;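 also: negative B-score means reduced calcium response which marks RGS4 activation or potentiation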
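Also added: carbachol at ECmax as muscarinic agonist stimulus; Assay system: HEK293 cells with stable M3R and inducible RGS4; Timing: overnight RGS4 induction, 30 min dye load 37 °C, 20 min compound RT; Measured by: Fluo4-AM (2 µM) calcium-flux fluorescence, kinetic read.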
MrgX1 ant reconf: MrgX1 receptor antagonists, duplicate retest, confirmation, HEK293 cells, Fluo-4 calcium flux; shares compounds with MrgX1 antag; 19% of 2,300 active; BAM8-22 calcium flux; stronger effect = lower value; AID 602420, 2012; remaining BAM8-22 calcium response % of control (stronger effect = lower value), % at 10 µM;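 active = remaining agonist calcium response no higher than 100% minus 3 SD of agonist-only control wells, with starting fluorescence near control levels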;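 also: agonist BAM8-22 given at a near maximal EC90 to ECmax level; peak minus minimum fluorescence divided by baseline after agonist addition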
HEK293 Ca flux: nonspecific calcium signal in parental HEK293, confirmation, counter-screen for MrgX1 antagonist project, parental HEK293 cells, Fluo-4 calcium flux | shares compounds with MrgX1 antag | Fluo-4 calcium fluorescence, FDSS | fluorescence ratio F(max-min)/F0 at 10 µM | 2% of 4,000 active;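 active = duplicate-averaged calcium fluorescence ratio at least three times the standard deviation of buffer wells, a nonspecific response in parental cells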
HEK293 Ca counter: calcium response in parental HEK293 cells, primary screen, counter-screen for MrgX1 allosteric activator project, cell-based, Fluo-4 calcium flux, duplicate. shares compounds with MrgX1 antag. 0.4% of 4,000 active. Fluo-4 fluorescence ratio; stronger effect = higher value. AID 624114, 2012. fluorescence ratio F(max-min)/F0 at 10 µM;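 active = calcium fluorescence ratio, averaged over duplicates, at least 3 SD of the buffer-well ratio, meaning a nonspecific response in receptor-free cells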;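 also: untransfected parental HEK293 lacking MrgX1 used as counterscreen for MrgX1 allosteric activators; fluorescence change taken during the second addition on a kinetic imager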
HEK293 Ca cntr2: calcium response in parental HEK293 cells, primary screen, counter-screen for MrgX1 agonist project, cell-based, Fluo-4 calcium flux, duplicate, agonist mode; fluorescence ratio F(max-min)/F0 at 10 µM; shares compounds with MrgX1 antag; 8.7% of 4,000 active; Fluo-4 calcium fluorescence (FDSS); stronger effect = higher value;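 active = calcium fluorescence ratio at least three times the spread of buffer wells, meaning a non-specific response in parental cells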
Of the large screens only hits and unclear results are named; the others gave an inactive call (follow-up assays come after a bar, where shown).

O=C(O)C1CN2CCC1CC2 (centres undefined)	MrgX1 antag -8 | MrgX1 ant reconf inactive | HEK293 Ca flux inactive | HEK293 Ca counter inactive | HEK293 Ca cntr2 inactive
O=C(c1ccc2c3c(cccc13)CC2)C1CCCN(CC2CC2)C1 (centres undefined)	none
Ic1ccccc1CN[C@@H]1C2CCN(CC2)[C@@H]1C(c1ccccc1)c1ccccc1	MrgX1 antag -15 (no result: RGS4 block, RGS4 pot) | MrgX1 ant reconf 5.6% | HEK293 Ca flux inactive | HEK293 Ca counter inactive | HEK293 Ca cntr2 inactive
CCC(=O)OC1(Cc2ccc(CC)cc2)CC(C)N(C)CC1C (centres undefined)	none
COc1cc(/C=C/c2nc3ccccc3c(=O)n2-c2ccccc2O)ccc1O	MrgX1 antag -9.3 | MrgX1 ant reconf inactive | HEK293 Ca flux inactive | HEK293 Ca counter inactive | HEK293 Ca cntr2 47
COc1ccccc1CN1CCN(Cc2ccc(Cl)cc2)CC1	MrgX1 antag -5.3 | MrgX1 ant reconf inactive | HEK293 Ca flux inactive | HEK293 Ca counter inactive | HEK293 Ca cntr2 inactive
CC1=C(C(=O)OC(C)C)[C@]2(C(=O)N(CC(N)=O)c3ccccc32)C(C#N)=C(N)O1	none
CN1CCc2nc3sc(C(=O)NC4CC4)c(N)c3cc2C1	MrgX1 antag -6.6 | MrgX1 ant reconf inactive | HEK293 Ca flux inactive | HEK293 Ca counter inactive | HEK293 Ca cntr2 inactive
Cc1sc2ncnc(N3CCC(C(=O)Nc4ccc(C#N)c(Cl)c4)CC3)c2c1C	MrgX1 antag -5.8 | MrgX1 ant reconf inactive | HEK293 Ca flux inactive | HEK293 Ca counter inactive | HEK293 Ca cntr2 inactive
CCCCCn1c(=O)c(C(=O)Nc2cccc(C)c2)c(O)c2ccccc21	MrgX1 antag -5.2 | MrgX1 ant reconf inactive | HEK293 Ca flux 0.79 | HEK293 Ca counter inactive | HEK293 Ca cntr2 inactive
C#C[C@@]1(O)CCC2C3CCC4=C/C(=N/OCC(=O)NC(CCC(N)=O)C(=O)O)CC[C@]4(C)C3CC[C@@]21C (some centres undefined)	none
COc1cc(/C=C/c2nc3ccccc3c(=O)n2-c2cccc(O)c2)ccc1O	none
CCN(CC(=O)Nc1ccc(C#N)c(Cl)c1)CC(=O)NC(C)(C)C	none
CCOC(=O)C1CCN(/C=C2/C(=O)NC(=O)N(c3cccc(C)c3C)C2=O)CC1	none
CCCCCOc1ccc(C)cc1CN(CCCl)CCCl	none
CC(C)(C)c1ccc(O)c(CN2CCN(c3ccccc3)CC2)c1	MrgX1 antag -9.3 | MrgX1 ant reconf inactive | HEK293 Ca flux inactive | HEK293 Ca counter inactive | HEK293 Ca cntr2 inactive
CC(Cc1ccccc1)NCCC(=O)NC(C)Cc1ccccc1 (centres undefined)	none
Fc1ccccc1CNC1CN2CCC1CC2 (centres undefined)	none
CCOc1ccc(-c2cc(C)[n+](CCc3ccc(OC)c(OC)c3)c(-c3ccc(OCC)cc3)c2)cc1	MrgX1 antag -13, RGS4 pot -9.9 | MrgX1 ant reconf 70% | HEK293 Ca flux inactive | HEK293 Ca counter inactive | HEK293 Ca cntr2 inactive
CCOC(=O)c1c(/N=C/C2C(=O)NC(=S)NC2=O)sc2c1CCC2	MrgX1 antag -7.5 | MrgX1 ant reconf inactive | HEK293 Ca flux inactive | HEK293 Ca counter inactive | HEK293 Ca cntr2 inactive
CCN1C[C@]2(OC(=O)c3ccccc3NC(C)=O)CCC(OC)C34C5C[C@H]6C(OC)[C@]5(O)[C@](O)(C[C@@H]6OC)C(C[C@@H]32)[C@H]14 (some centres undefined)	none
COC(=O)C1=C(c2ccccc2)C[C@@H]2CC[C@H]1N2C(=O)NCC1CC1	MrgX1 antag -4.8 | MrgX1 ant reconf inactive | HEK293 Ca flux inactive | HEK293 Ca counter inactive | HEK293 Ca cntr2 inactive
Clc1ccc2[nH]c3c(c2c1)CCNC3	MrgX1 antag -5.4 | MrgX1 ant reconf inactive | HEK293 Ca flux inactive | HEK293 Ca counter inactive | HEK293 Ca cntr2 inactive
N=C1C(c2ccccc2)=C(O)CN1Cc1ccco1	MrgX1 antag -5.7 | MrgX1 ant reconf inactive | HEK293 Ca flux inactive | HEK293 Ca counter inactive | HEK293 Ca cntr2 inactive
COC(=O)C1=C(c2cccc(OC)c2OC)C[C@@H]2CC[C@H]1N2C(=O)NCCCOC(C)C	none
CN(C)C1(CNC(=O)c2ccc(Cl)c(S(=O)(=O)NCc3ccco3)c2)CCCCC1	none
COc1ccc(N2CCN(C(CNC(=O)Oc3ccccc3)c3cccnc3)CC2)cc1 (centres undefined)	MrgX1 antag -6.9 | MrgX1 ant reconf inactive | HEK293 Ca flux inactive | HEK293 Ca counter inactive | HEK293 Ca cntr2 inactive
C=CCn1c(O)c(C(C)=NCc2ccc3c(c2)OCO3)c(=O)[nH]c1=O	MrgX1 antag -4.7 | MrgX1 ant reconf inactive | HEK293 Ca flux inactive | HEK293 Ca counter inactive | HEK293 Ca cntr2 inactive
O=C1CN=C(c2ccccc2)c2ccccc2N1	MrgX1 antag -7.3 | MrgX1 ant reconf inactive | HEK293 Ca flux inactive | HEK293 Ca counter inactive | HEK293 Ca cntr2 inactive
COC(=O)C1=C(c2ccc(S(C)(=O)=O)cc2)C[C@@H]2CC[C@H]1N2C(=O)NCCO	none
CCCCCn1c(=O)c(C(=O)Nc2cccc(C)n2)c(O)c2ccccc21	none
C=CCn1c(O)c(C(CC)=NC(C)c2ccccc2)c(=O)[nH]c1=O (centres undefined)	none
CC(=NCc1ccc2c(c1)OCO2)c1c(O)n(Cc2ccccc2)c(=O)[nH]c1=O	none
COC(=O)C(O)(c1ccc(NC(=S)NC(=O)c2ccc(Cl)cc2Cl)c(C)c1)C(F)(F)F (centres undefined)	none
CCOC(=O)C1SC2(C(F)(F)F)CC1(O)c1c(C)cc(C)nc1O2 (centres undefined)	MrgX1 antag -7.8 | MrgX1 ant reconf inactive | HEK293 Ca flux inactive | HEK293 Ca counter inactive | HEK293 Ca cntr2 inactive
CCOc1ccc(-c2cc(C)[n+](CCO)c(-c3ccc(OCC)cc3)c2)cc1	none
CC(C)Nc1ccc(Nc2ccccc2)cc1	MrgX1 antag -5.1 (no result: RGS4 block, RGS4 pot) | MrgX1 ant reconf inactive | HEK293 Ca flux inactive | HEK293 Ca counter inactive | HEK293 Ca cntr2 inactive
COC(=O)C1=C(c2cccc(OC)c2OC)C[C@@H]2CC[C@H]1N2C(=O)NCc1ccco1	none
C=CCn1c(O)c(Cc2ccc(OCC)cc2)c(=O)[nH]c1=O	none
Cn1c(=O)cc(OCCCC(=O)N2CCC3(CC2)OCCO3)c2ccccc21	MrgX1 antag -9.8 | MrgX1 ant reconf inactive | HEK293 Ca flux inactive | HEK293 Ca counter inactive | HEK293 Ca cntr2 inactive
